An excerpt weighted towards active compounds, which were near 1.3% of everything screened.
Rad51 HR inh: human RAD51 strand exchange inhibitors, primary screen, biochemical, fluorescence; hit rate 0.085% among 200,000; hRad51 DNA strand exchange, fluorescence dequenching; inhibition, % at 10 µM;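 active = inhibition above 40% at the single screening dose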;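 note: 0% = DMSO control wells and 100% = blanks with heterologous ssDNA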
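Test system – preformed human Rad51 ssDNA filaments · Reagent – Donor/quencher-labelled 47-bp dsDNA substrate · Incubation – 37 °C 15-min filament assembly, 30-min compound preincubation, 15-min exchange · Signal – FRET fluorescence dequenching, excitation 485 nm, emission 520 nm · Read-out – percent inhibition from fluorescence, normalised to plate control and blank means · Benchmarks – plate control and blank wells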
PERK inh: block of dimerizer-induced PERK translation repression, primary screen, PERK inhibitor project, CHO PERK-DD cells, SEAP luminescence, HTS; Eukaryotic translation initiation factor 2-alpha kinase 3 (Homo sapiens), Q9NZJ5; CHO PERK-DD fusion, SEAP luminescence translation reporter; inhibition, % at 5.6 µM; hit rate 0.17% among 220,000;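 active = inhibition above the mean inhibition of all tested compounds plus 3 SD, set separately per screening campaign, cut at about 2.9% in these data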;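 note: PERK kinase domain activated by AP20187 dimerizer at 100 nM; 0% = DMSO with dimerizer and 100% = rapamycin at 8.4 µM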
TAG inh: inhibitors of triacylglycerol accumulation, primary screen, cell-based, uHTS, fluorescence, H9c2. H9c2 cells, Nile Red lipid (TAG) fluorescence; cells loaded with 200 µM oleic acid. inhibition, % at 12.5 µM. hit rate 0.66% among 230,000. AID 651582, 2012;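 active = pattern-corrected inhibition of lipid staining of at least 50% with the nuclear-stain viability signal not falling by more than 50%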;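 note: 0% = DMSO wells and 100% = triacsin C control wells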
Mdm2 ligase inh: MDM2-luciferase reporter signal enhancers, primary screen, MDM2 E3 ligase inhibitor project, cell-based, luminescence, 1536-well | E3 ubiquitin-protein ligase Mdm2 (Homo sapiens), Q00987 | cell-based MDM2 ubiquitination luciferase reporter, 2 h; 0 = plate control, 100 = twice control, blank-subtracted | signal enhancement, % at 5 µM | hit rate 0.11% among 210,000 | AID 1230, 2008;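 active = signal enhancement of 30% or more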;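 note: luminescence tracks abundance of the self-degrading MDM2-luciferase fusion protein; higher signal means inhibition of MDM2 E3 ligase activity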
Target sequence (Q00987 whole entry, looked up, the tested form may be a part): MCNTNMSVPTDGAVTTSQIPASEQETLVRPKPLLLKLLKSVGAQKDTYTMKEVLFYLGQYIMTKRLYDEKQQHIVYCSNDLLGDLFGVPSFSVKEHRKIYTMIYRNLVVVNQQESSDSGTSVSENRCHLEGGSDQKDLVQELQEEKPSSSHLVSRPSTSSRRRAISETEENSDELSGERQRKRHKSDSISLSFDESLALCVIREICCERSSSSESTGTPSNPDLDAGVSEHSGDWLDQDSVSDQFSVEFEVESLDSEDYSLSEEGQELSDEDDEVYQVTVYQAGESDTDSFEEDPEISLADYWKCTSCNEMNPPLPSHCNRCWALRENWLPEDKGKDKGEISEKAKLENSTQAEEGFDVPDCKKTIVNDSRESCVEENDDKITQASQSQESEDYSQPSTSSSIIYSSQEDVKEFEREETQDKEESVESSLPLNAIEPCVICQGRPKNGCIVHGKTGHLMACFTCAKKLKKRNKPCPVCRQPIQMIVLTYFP
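Timing – 2 h compound exposure at 37 °C · Assay system – mammalian cells stably expressing self-ubiquitinating, self-degrading MDM2 E3–luciferase fusion · Amount – 2000 cells seeded into each well · Measure – % luminescence enhancement versus blank-corrected plate control mean · Measured by – SteadyLite luminescence, 15 min reagent step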
PKD1 inh: inhibitors of human PKD1 kinase, biochemical, fluorescence polarization | Serine/threonine-protein kinase D1 (Homo sapiens), Q15139 | inhibition, % (test concentration not listed) | PKD1 kinase fluorescence polarization assay | hit rate 0.056% among 200,000; in the data active = inhibition above about 50%
Hck-Nef inh: inhibitors of Nef-activated human Hck kinase, primary screen, biochemical, Z-Lyte FRET, 384-well, Hck-YEEI. Recombinant Hck-YEEI plus Nef, Z-Lyte FRET kinase assay. hit rate 0.68% among 220,000. Tyrosine-protein kinase HCK (Homo sapiens), P08631. inhibition, % at 20 µM. AID 463187, 2010;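 active = Hck-Nef kinase inhibition above about 50%, limit read from the data; inactive = inhibition below that limit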;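 note: 0% = DMSO with Hck plus Nef and 100% = Hck alone without Nef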
H9c2 TAG conf: triacylglycerol accumulation inhibitors, retest, confirmation, cell-based, single concentration, Nile Red fluorescence, H9c2; shares compounds with TAG inh; inhibition, % at 12.5 µM; H9c2 lipid accumulation; cells loaded with 200 µM oleic acid; AID 651629, 2012; hit rate 71% among 990;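 active = mean inhibition across replicates of 40% or more; inactive = mean inhibition below 40%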;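 note: plate controls were DMSO only wells for no effect and Triacsin C treated wells for full effect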
* = called active by the depositor; · = not tested or not shown.

SMILES | Rad51 HR inh | PERK inh | TAG inh | Mdm2 ligase inh | PKD1 inh | Hck-Nef inh | H9c2 TAG conf
Cc1ccc(NC(=O)CSc2nc(=O)n(CCCN3CCOCC3)c3c2CCCC3)cc1 | · | · | 16 | · | · | · | ·
COc1cc(CNC(=O)Nc2nc(C(N)Cc3ccc(C(F)(F)F)cc3)cs2)cc(OC)c1OC (stereo unspecified) | · | · | 76* | · | · | · | 88*
CC(C)Cc1nc2sc3c(NCc4ccco4)ncnc3c2c2c1COC(C)(C)C2 | -11 | -1 | 54* | -13 | -5 | 3 | 47*
COc1cc(/C=N\NC(=O)c2ccc(-c3ccccc3)cc2)ccc1OCC(N)=O | · | · | 3 | · | · | · | ·
CCOC(=O)C1CCCN(C(=O)c2cccs2)CC1 (stereo unspecified) | · | · | -7 | · | · | · | ·
CCN(CC(=O)Nc1ccc(C(=O)Nc2ccc(OC)cc2)cc1)Cc1nc2ccccc2c(=O)[nH]1 | 12 | -1 | 55* | 0 | · | 15 | 50*
O=c1oc2c(CN3CCOCC3)c(O)ccc2c2ccccc12 | 7 | 1 | · | -3 | -4 | -2 | ·
CCOC(=O)C1CCN(C(=O)C2(NC(=O)Nc3ccccc3Cl)CCCCC2)CC1 | 2 | 0 | 70* | -6 | 5 | 0 | 38
C[C@]12c3[nH]c4ccccc4c3CCN1C(=O)C(CC(=O)NCC13CC4CC(CC(C4)C1)C3)C[C@@H]2C(=O)N1CCOCC1 (stereo partly specified) | · | · | 13 | · | · | · | ·
COc1cc(C(=O)Nc2sc3c(c2C(=O)NCc2ccco2)CCCC3)cc(OC)c1OC | 6 | -1 | 41 | -5 | -3 | 4 | ·
COc1ccc(Nc2cccc3ccccc23)cc1 | · | · | 65* | · | · | · | 13
CCC/C(=N\NC(=O)C1CC1)c1ccc(Br)cc1 | · | · | -5 | · | · | · | ·
CSc1nc(N(C)NC(=O)c2ccccc2)c2ccccc2n1 | 6 | 0 | 57* | -2 | -1 | 0 | 62*
Cc1[nH]nc2c1C(=O)CC(C)(C)C2 | 10 | 1 | -6 | -15 | 4 | 1 | ·
C=C1C[C@H](O[C@@H]2O[C@H](CO)[C@@H](O)[C@H](O)[C@H]2O)[C@@H]2[C@H](OC(=O)[C@H]2C)[C@H]2[C@H](C)[C@H](O)C[C@@H]12 | · | · | 13 | · | · | · | ·
Cc1nc(C(=O)Nc2ccccc2Cl)cc2c1[nH]c1ccccc12 | -3 | 2 | 75* | -19 | -7 | 2 | 55*
Cn1nnnc1Sc1ncnc2scc(-c3cccc(S(C)(=O)=O)c3)c12 | · | · | 60* | · | · | · | 57*
Cc1cc2sc3nc(=O)n(-c4ccccc4)c(=O)n3c2cc1C | -10 | 0 | -16 | 5 | · | 20 | ·
COc1ccc(-c2nc3ccc(Cl)cn3c2NC2CCCCC2)cc1SC1CCCCC1 | · | · | 63* | · | · | · | 70*
COc1cccc2sc(Nc3nc(-c4cc5ccccc5oc4=O)cs3)nc12 | 9 | 1 | 58* | -6 | 19 | -1 | 87*
C=CCC[C@H](Cc1ccc(F)cc1)C(=O)OC[C@H](C)NC(=O)[C@@H](CC=C)CC(=O)N[C@H](CO)Cc1ccccc1 | · | · | 55* | · | · | · | 44*
COc1ccc(C(=O)Nc2sc3c(c2C(=O)NCc2ccco2)CCCC3)cc1OC | -5 | -1 | 66* | -13 | -3 | 35 | 52*
CN1CCN(c2ccccc2NC(=O)c2ccc(Br)o2)CC1 | · | -1 | 21 | -11 | 41 | 39 | ·
COc1ccc(-c2nc(NC(=O)C3CCN(c4nc5ccccc5o4)CC3)sc2C)cc1 | -4 | -1 | 66* | -2 | -3 | 1 | 58*
Cn1c(OCc2cccnc2)nc2c1c(=O)n(Cc1ccc(F)cc1)c(=O)n2C | -2 | -1 | -8 | 0 | · | 13 | ·
SMILES | Rad51 HR inh | PERK inh | TAG inh | Mdm2 ligase inh | PKD1 inh | Hck-Nef inh | H9c2 TAG conf
CCOc1nc2c(c(-c3cccs3)c1C#N)Cc1ccccc1-2 | 13 | 1 | 8 | -10 | · | 12 | ·
COc1ccc(S(=O)(=O)N(C)C[C@@H]2OCCCC[C@H](C)Oc3ccc(NC(=O)Nc4ccc(C(F)(F)F)cc4)cc3C(=O)N([C@H](C)CO)C[C@H]2C)cc1 | · | · | 59* | · | · | · | 44*
COc1ccc(NC(=O)Cn2c(=O)n(-c3ccc(CC(=O)NCc4ccco4)cc3)c(=O)c3ccccc32)cc1 | -2 | 1 | 65* | -8 | 6 | 6 | 54*
COc1ccccc1[C@H]1C(c2ccccc2)=NN(c2ccccc2)[C@@H]1CO | · | · | 2 | · | · | · | ·
COc1ccc(Cl)cc1-c1cc(C(=O)NCC2CCCCC2)[nH]n1 | · | · | 53* | · | · | · | -6
CC(C)C(=O)Nc1cccc(COc2ccc(CN(CCc3ccccc3)C(=O)OC(C)(C)C)cc2)c1 | · | · | 22 | · | · | · | ·
CCC(C)(C)C1CCC2(CC1)NC(=O)N(CC(=O)NCCc1ccc(OC)c(OC)c1)C2=O (stereo unspecified) | · | · | 53* | · | · | · | 50*
CCOc1ccc(C2=Nc3ccccc3C(c3ccc(N4CCOCC4)cc3)=NN2)cc1 | · | -1 | 73* | -14 | 1 | 0 | 53*
CC(=O)c1ccc(-c2ccc(C(=O)NC3CCCCCC3)o2)cc1 | 18 | 0 | -64 | 1 | -8 | 19 | ·
Cn1c(N)c(C(=O)COC(=O)c2ccc([N+](=O)[O-])o2)c(=O)n(C)c1=O | · | 1 | 88* | -4 | · | 5 | 101*
CCOc1cc(NC(=O)C2CC2)c(OCC)cc1NC(=O)CCn1nnc2ccccc21 | -4 | 0 | · | 24 | 0 | 8 | ·
COc1ccc(/C=N/Nc2ncnc3c2[nH]c2ccccc23)c(OC)c1OC | 0 | -1 | · | -11 | 0 | 5 | ·
COc1cc(OC)c2c(-c3ccccc3)cc(=O)oc2c1C(CCN1CCCCC1)c1ccc2c(c1)OCO2 (stereo unspecified) | 0 | · | 58* | 5 | · | 28 | 41*
CC(C)C[C@@H](CNC(=O)OC(C)(C)C)NC(=O)c1nc[nH]c1C(=O)N[C@@H](CC(C)C)C(=O)CNC[C@H](CC(C)C)NC(=O)c1nc[nH]c1C(=O)N[C@@H](Cc1c[nH]c2ccccc12)C(=O)OC(C)(C)C | · | · | 60* | · | · | · | 52*
CN=C1c2cc3cc(OC)ccc3n2CCN1Cc1ccccc1 | · | -2 | 57* | -8 | 6 | -2 | 51*
CC(C)c1ccc(C(=O)NC(=S)Nc2ccc3[nH]c(=O)[nH]c3c2)cc1 | 8 | 1 | -2 | 6 | · | 21 | ·

Source: PubChem
